Screening results: PubChem, The Scripps Research Institute Molecular Screening Center
CHO parental Ca = counter-screen for OX1R antagonists: effect in parental CHO cells; parental CHO-K1, ATP-induced calcium, Fluo-8 fluorescence; inhibition, % at 5.6 µM; 0.63% of 330,000 active;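 active = inhibition above that plate's mean sample inhibition plus 3 SD, cut at about 26% in these data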
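test system = CHO parental line | reagent = ATP stimulus | measured by = intracellular calcium via Fluo-8 no-wash fluorescent dye | control set = ATP and no-ATP DMSO wells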
OX1R antag-1 = antagonists of human orexin 1 receptor | 0.43% of 330,000 active | AID 434989 | CHO/OX1R cells, Fluo-8 calcium fluorescence, orexin A | inhibition, % at 5 µM;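 active = inhibition above its plate's threshold, mean inhibition of all tested compounds on the plate plus 3 SD, cut at about 37% in these data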
TAAR1 antag = human TAAR1 antagonism; Q96RJ0; CHO RD-HGA16 TAAR1, Fluo-8 calcium fluorescence, antagonist; inhibition, % at 3 µM; 1.5% of 360,000 active; AID 624466;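 active = inhibition above a per-plate cutoff, the mean inhibition of test compounds on that plate plus 3 SD, cut at about 49% in these data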
Target sequence (Q96RJ0 whole entry, looked up): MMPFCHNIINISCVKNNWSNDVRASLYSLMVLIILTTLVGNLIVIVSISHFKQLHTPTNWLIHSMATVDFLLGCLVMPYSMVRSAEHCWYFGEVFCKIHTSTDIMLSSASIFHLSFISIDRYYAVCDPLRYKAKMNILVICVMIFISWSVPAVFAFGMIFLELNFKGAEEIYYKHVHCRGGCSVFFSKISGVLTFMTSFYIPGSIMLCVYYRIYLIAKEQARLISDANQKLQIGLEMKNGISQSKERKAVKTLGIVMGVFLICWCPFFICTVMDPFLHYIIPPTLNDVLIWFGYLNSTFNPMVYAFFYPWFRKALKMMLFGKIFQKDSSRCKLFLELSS
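Test system: RD-HGA16 CHO cells with stable hTAAR1 and Gα16 / Probe or stimulus: EC80 β-phenethylamine stimulus / Times: seeding 17-24 h prior, 75-min 37 °C, 30-min RT dye loading / Detection: Fluo-8 calcium-sensitive fluorescence / Read-out basis: % inhibition scaled between DMSO and EC80 PEA controls / Repeats: singlicate, one well per test compound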
TAAR1 ag = human TAAR1 agonism. AID 624467. Q96RJ0. CHO RD-HGA16 TAAR1, Fluo-8 calcium fluorescence; vehicle wells 0%, saturating PEA agonist 100%. activation, % at 3 µM. 0.99% of 360,000 active;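 active = activation above the mean activation of all test compounds in the run plus 3 SD, cut at about 38% in these data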
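Signal – calcium-sensitive Fluo-8 signal, excitation 470-495, emission 515-575 nm · System – RD-HGA16 (CHO) cells co-expressing Gα16 and hTAAR1 · Incubation – 17-24 h seeding, 75 min 37 °C dye, 30 min RT · Compound dosing – 3 µM single concentration · Repeats – no replicates (n 1)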
OX1R antag-2 = antagonists of human orexin 1 receptor (OX1R). OX1R-expressing cells, FRET antagonist read-out. inhibition, % at 6.6 µM. AID 485270. O43613. 1.8% of 330,000 active; in the data active = inhibition mostly above about 38%, no sharp cut-off; inactive = mostly below about 40%
nonsel antag count = nonselective antagonist in TAAR1 antagonist counter-screen | shares compounds with TAAR1 antag | counterscreen cell line, calcium fluorescence, antagonist mode | inhibition, % at 3 µM | 77% of 2,400 active | AID 651780; in the data active = inhibition above about 22%;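 also: CHO-Ga16 host cells stimulated with ATP at an EC80 level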
TAAR1 ant conf = confirmation of human TAAR1 antagonists; shares compounds with TAAR1 antag; TAAR1-expressing cells, fluorescence antagonist read-out; inhibition, % at 3 µM; 40% of 2,400 active; in the data active = inhibition above about 49%;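 also: CHO-Ga16 host cells challenged with agonist PEA near its EC80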
Ga16 ag counter = counter-screen for TAAR1 antagonists: nonselective Ga16 agonists; shares compounds with TAAR1 antag; Ga16-expressing cells, calcium fluorescence, agonist counterscreen; activation, % at 3 µM; 18% of 2,400 active; AID 651953; in the data active = activation above about 12%
TAAR1 ag count = counter-screen for human TAAR1 antagonists: TAAR1 agonists; shares compounds with TAAR1 antag; hTAAR1 cell line, fluorescence activation, agonist mode; activation, % at 3 µM; 2% of 2,400 active; AID 651955; in the data active = activation above about 37%;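 also: CHO cells stably expressing TAAR1 with calcium dye readout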
A number is an active result; i = inactive; nt = no result shown. Shown are actives, neighbours in structure and some others; about 4% of the full set was active somewhere.

SMILES	CHO parental Ca	OX1R antag-1	TAAR1 antag	TAAR1 ag	OX1R antag-2	nonsel antag count	TAAR1 ant conf	Ga16 ag counter	TAAR1 ag count
Cc1c(C=O)c2ccccn2c1C(=O)c1cccs1	i	i	i	i	i	nt	nt	nt	nt
Cc1ccc(O)c(NC(=O)c2ccc3c(c2)C(=O)N(Cc2cccnc2)C3=O)c1	i	i	77	i	i	34	59	13	i
CCOc1ccc(C(C(=O)NCC2CCCO2)N(CCc2cccc(C)c2)C(=O)c2snc(C(N)=O)c2N)cc1 (stereo not given)	nt	nt	66.6	i	nt	33.8	53.3	16.2	39.1
c1ccc(CCc2ccccc2-c2nc(-c3ccccn3)no2)cc1	i	i	51	i	i	i	i	i	i
COc1ccccc1N1CCN(C(=O)c2cccc(S(=O)(=O)N3c4ccccc4CC3C)c2)CC1 (stereo not given)	nt	nt	75	i	nt	39	50	i	i
COC(=O)c1cccc(S(=O)(=O)N(Cc2ccco2)Cc2cc3cc(OC)ccc3[nH]c2=O)c1	i	i	58	i	i	24	59	i	i
CCOc1cc(/C=N/NC(=O)c2cc3c(ccc4ccccc43)o2)ccc1O	nt	nt	i	i	nt	nt	nt	nt	nt
COC(=O)/C=C/c1ccccc1CN1[C@@H](CC(=O)OC)c2ccccc2S1(=O)=O	i	i	107	i	i	i	i	i	i
CC(C)(C)N1C(=O)c2ccc(C(=O)Nc3ccc(O)cc3)cc2C1=O	i	i	63	i	i	24	i	i	i
CC(C)(C)NS(=O)(=O)c1ccc(NC(=O)CS(=O)(=O)Cc2ccccc2)cc1	i	i	i	i	i	nt	nt	nt	nt
C=CCn1c(SCC(=O)Nc2cccc(C(=O)OC)c2)nnc1C(C)NC(=O)c1cccs1 (stereo not given)	i	i	i	i	i	nt	nt	nt	nt
COc1ccc(CCNC(=O)c2ccc3c(c2)N(Cc2ccccc2)CCS3)cc1OC	i	i	80	i	57	40	62	i	i
Cn1c(N)c(C(=O)COC(=O)C2(c3cccc(F)c3)CCCC2)c(=O)n(C)c1=O	i	i	63	i	i	32	51	i	i
O=C(N[C@H](C(=O)N1CCC[C@H]1C(=O)NC1CCCC1)c1ccccc1)C1CC1	nt	nt	i	i	nt	nt	nt	nt	nt
COc1cc2oc3ccc(C#Cc4ccc(N)cc4)cc3c(=O)c2cc1OC	i	i	56	i	i	25	i	i	i
O=C(O)c1cccc(NC(=O)c2ccc3c(c2)C(=O)N(c2ccccc2)C3=O)c1	i	i	i	i	i	nt	nt	nt	nt
Cc1ccc(-n2c(C)cc(/C=N/NC(=O)c3ccncc3)c2C)cc1	i	i	i	i	i	nt	nt	nt	nt
CC(NC(=O)c1ccc(F)cc1F)C1CC2CCC1C2 (stereo not given)	i	i	i	i	i	nt	nt	nt	nt
CCOC(=O)C1=C(COC(=O)/C=C/c2ccccc2)NC(=O)NC1C (stereo not given)	i	i	63	i	i	25	i	i	i
CCOc1ccc(C(C)=O)cc1COC(=O)c1ccccc1C(=O)N(C)Cc1ccccc1	nt	nt	i	i	nt	nt	nt	nt	nt
CCC(C)NC(=O)c1ccccc1NC(=O)COc1ccc(OC)cc1 (stereo not given)	nt	nt	i	i	nt	nt	nt	nt	nt
CCN(CC(=O)Nc1cccc(C(C)=O)c1)S(=O)(=O)c1ccc(OC)cc1	i	i	i	i	i	nt	nt	nt	nt
COc1ccccc1CNc1nc(NCc2cccs2)nc2ccsc12	nt	nt	76	i	nt	62	80	34	49
COc1cc2oc3cc(C#Cc4ccc(N)cc4)ccc3c(=O)c2cc1OC	i	i	52	i	i	29	i	i	i
CC(C)(CN1CCN(c2ccccc2)CC1)NS(=O)(=O)c1ccccc1	i	i	i	i	i	nt	nt	nt	nt
SMILES	CHO parental Ca	OX1R antag-1	TAAR1 antag	TAAR1 ag	OX1R antag-2	nonsel antag count	TAAR1 ant conf	Ga16 ag counter	TAAR1 ag count
COc1ccc(-c2cc(C(=O)Nc3cccnc3)c3ccccc3n2)cc1OC	i	i	i	i	i	nt	nt	nt	nt
CC(=O)C1=C(C)N(Cc2ccc(F)cc2)C(=S)NC1c1cccc(Cl)c1 (stereo not given)	nt	nt	i	i	nt	nt	nt	nt	nt
Cc1ccc[n+](Cc2ccc([N+](=O)[O-])cc2)c1	i	i	i	i	i	nt	nt	nt	nt
S=C(NCCc1ccccc1)N1CCCC1	i	i	i	i	i	nt	nt	nt	nt
O=C(CN(Cc1ccccc1Cl)C(=O)CCC(=O)Nc1nccs1)NCC1CCCO1 (stereo not given)	i	i	i	i	i	nt	nt	nt	nt
Cc1ccc(C)c(OCCC(=O)OCC(=O)Nc2ccc(C)c(S(=O)(=O)N3CCCCC3)c2)c1	i	i	53	i	i	39	i	i	i
COCO/C=C(\NC(C)=O)c1ccccc1	i	i	i	i	i	nt	nt	nt	nt
Cc1ccc(/C=N/NC(=O)c2nnn(-c3nonc3N)c2CN(C)C)s1	i	i	i	i	i	nt	nt	nt	nt
CN(C)c1ccc(C(C(=O)NCC2CCCO2)N(Cc2ccco2)C(=O)c2snc(C(N)=O)c2N)cc1 (stereo not given)	i	i	66.6	i	i	33.5	51.5	i	i
COc1cccc(CNC(=O)c2cc3c(C)nc4ccccc4c3o2)c1	i	i	i	i	i	nt	nt	nt	nt
COc1ccc(CCNC(=O)C(=O)NCC2OCCN2C(=O)c2ccc(Cl)cc2)cc1 (stereo not given)	i	i	60	i	i	22	i	i	i
Cc1cccc(NC(=O)c2nc[nH]c2C(=O)N2CCN(c3ccccc3)CC2)c1	i	i	i	i	i	nt	nt	nt	nt
Cn1c(N)c(C(=O)COC(=O)c2ccc(F)cc2Cl)c(=O)n(C)c1=O	i	i	i	i	i	nt	nt	nt	nt
CC1(c2nnc(-c3cccc(Cl)c3)o2)CC(c2c(Cl)cccc2Cl)=NO1 (stereo not given)	i	i	64	i	i	22	i	i	i
O=C(CSc1ncccn1)NC(=O)NC1CCCC1	nt	nt	i	i	nt	nt	nt	nt	nt
C#CCN(C[C@H]1[C@H](OC(=O)NCc2ccc(OC)c(OC)c2)[C@H](OC(=O)NCc2ccc(OC)c(OC)c2)C[C@@H](C(=O)OC)[C@H]1C(=O)OC)S(=O)(=O)c1ccc(C)cc1	nt	nt	58	i	nt	27	i	i	i
COc1cccc2cc(CC(=O)c3cc(C)ccc3C)c(=O)oc12	i	i	58.4	i	i	29.3	48.6	i	i
